For orientation: inhibition means the relative decrease from the control value, in per cent.

A short description of test [1]: inhibitors of TNFa-induced NFkB p65 translocation, primary screen, imaging, HUVEC, MLSMR starter and 10KST1 sets (AID 438;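 active = inhibition above 20% together with a positive visual image hit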;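 note: compound added about 3h40 before a 20 min TNFalpha stimulation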;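 for inhibition: signal is the nuclear over cytoplasmic p65 intensity ratio per well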). Conditions: HUVEC TNFa-induced p65 nuclear translocation; cell count: measured here: nuclei count (cytotoxicity indicator), at 2.08 µM; inhibition: at 2 µM, stronger effect = higher value, 0% TNFa-plus-vehicle, 100% no-TNFa wells.
The nature of test [2]: endothelial E-selectin expression blockers – imaging, HUVEC, immunofluorescence, MLSMR starter and 10KST1 sets, primary screen (AID 487;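 active = visually confirmed hit in the image check and inhibition above 20%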;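 for inhibition: signal is fraction of cell area covered by stained E-selectin grains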;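 for nuclei count: 100% = median nuclei count of all wells on the same plate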). Conditions: HUVEC TNFalpha-induced E-selectin immunofluorescence imaging, at 2 µM; inhibition: stronger effect = higher value; nuclei count: measured here: cell number, toxicity.
A short description of test [3]: Primary imaging screen for DUSP6 inhibitors that restore phospho-Erk in transfected HeLa cells, chemical complementation (AID 609;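 active = compounds giving at least 50% inhibition in the cell-based MKP-3 phosphatase rescue imaging test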;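 for inhibition: phospho-Erk level distribution per well compared with pooled transfected vehicle control wells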). Conditions: HeLa MKP-3 transfected, phospho-Erk imaging KS statistic, at 10 µM, cells stimulated with TPA for 15 min.
For test [4], the target named is Dual specificity protein phosphatase 6 (Homo sapiens) (UniProt Q16828). The description is as above. Conditions: HeLa MKP-3 transfected, phospho-Erk imaging KS statistic; at 10 µM; stronger effect = higher value; cells stimulated with TPA for 15 min.
Sequence of Dual specificity protein phosphatase 6 (Homo sapiens) (Q16828 whole entry, looked up): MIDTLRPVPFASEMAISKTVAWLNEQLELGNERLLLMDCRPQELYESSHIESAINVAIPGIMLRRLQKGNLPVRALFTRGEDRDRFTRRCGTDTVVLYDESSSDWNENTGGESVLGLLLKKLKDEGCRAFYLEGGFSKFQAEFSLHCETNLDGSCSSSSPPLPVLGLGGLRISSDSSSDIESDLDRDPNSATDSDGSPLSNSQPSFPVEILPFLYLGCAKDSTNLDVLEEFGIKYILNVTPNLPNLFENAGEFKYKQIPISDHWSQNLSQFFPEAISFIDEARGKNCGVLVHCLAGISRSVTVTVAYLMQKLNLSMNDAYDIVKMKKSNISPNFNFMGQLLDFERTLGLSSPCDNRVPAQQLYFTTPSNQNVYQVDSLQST
Test [5] addresses Voltage-gated potassium channel subunit beta-2 (Rattus norvegicus) (UniProt P62483). Briefly: inhibitors of rat Kvbeta2 reductase activity – biochemical, NADPH fluorescence, primary screen (AID 622;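 active = fluorescence slope higher than the sample average by over 3 SD, cut at about -0.22 in these data, passing the limit was not always enough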;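 note: slope of raw intensity against log time taken from 70 to 1610 s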). Conditions: recombinant KvBeta, 4-cyanobenzaldehyde reduction, at 10 µM, stronger effect = higher value.
For test [6] the target is unchanged. Briefly: enhancers of rat Kvbeta2 NADPH turnover – biochemical, NADPH fluorescence, primary screen (AID 623;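 active = NADPH fluorescence slope more negative than the mean of all samples by about 3 SD, 99.7% confidence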;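 note: fluorescence intensity change per second fitted from 20 to 320 s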). The conditions noted are these: Recombinant KvBeta, NADPH fluorescence decrease slope, 10 min; at 10 µM; stronger effect = lower value.
The target of test [7] is Muscarinic acetylcholine receptor M4 (Homo sapiens) (UniProt P08173). Briefly: M4-linked GIRK flux change, two-sided – cell-based, HEK293 M4/GIRK, thallium flux, BTC-AM, M4 allosteric agonist project, primary screen (AID 625;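 active = fluorescence slope after compound addition differing from the mean of all tested samples at 99.7% confidence, mostly higher but some lower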;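 note: thallium influx through GIRK channels coupled to M4 in HEK293 cells with BTC-AM dye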). The conditions noted are these: at 10 µM, actives lie on both sides. The essentials:
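Assay system: HEK293 cells with M4 receptor and GIRK channels / Controls: carbachol and DMSO controls / Schedule: 1 h dye loading, 2 min kinetic read / Technique: kinetic fluorescence with BTC-AM dye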

A short description of test [8]: inhibitors of larval lipid processing in zebrafish, primary screen, whole organism, PED6 fluorescence, gall bladder and intestine (AID 686).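 Note: larvae 5 to 7 days old with five fish per well; signal comes from phospholipase A2 cleavage of quenched PED6 carried via bile.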 The conditions noted are these: Zebrafish larvae PED6 lipid processing, fluorescence scoring; screened at 20 µM (by protocol). The method in brief: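 Doses: 20 µM single dose. Test system: live zebrafish larvae aged 5-7 days, whole organism. Quantity: five larvae per well. Measured by: By-eye fluorescence microscopy. Reagent: ingested quenched lipid PED6 at 100 nM. Read-out: visual per-well fluorescence inhibition score. Times: overnight exposure of larvae to compound plus PED6.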

Test [9] can be described thus: loss of swimming-algae plug formation – whole organism, Chlamydomonas reinhardtii, WT vs cilia-less mutant, absorbance, 96-well, primary screen (AID 463189;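 active = inhibition at or above 50% relative to wild type and mutant plate controls; inactive = inhibition below 50%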;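 note: 0% = wild type cc124 cells in DMSO and 100% = ciliumless bld1 mutant cells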). The conditions noted are these: Chlamydomonas reinhardtii gravitaxis, OD600 absorbance, 2 days; at 10 µM; stronger effect = higher value.
Setting [10] is: measured here: cell density z-score.
[11] abbreviates: measured here: nuclear c-Myc green intensity z-score.
The mark [12] stands for this setting: measured here: nuclear pErk red intensity z-score, stronger effect = higher value.

Activity calls are given as the source filed them.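 Rule for the calls, unless noted: active = a full or partial loss of lipid-probe fluorescence in the fish gall bladder, intestine or both, judged by eye; inactive = no fluorescence loss, or compound toxic to the fish.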

Sequence of Muscarinic acetylcholine receptor M4 (Homo sapiens) (P08173 whole entry, looked up): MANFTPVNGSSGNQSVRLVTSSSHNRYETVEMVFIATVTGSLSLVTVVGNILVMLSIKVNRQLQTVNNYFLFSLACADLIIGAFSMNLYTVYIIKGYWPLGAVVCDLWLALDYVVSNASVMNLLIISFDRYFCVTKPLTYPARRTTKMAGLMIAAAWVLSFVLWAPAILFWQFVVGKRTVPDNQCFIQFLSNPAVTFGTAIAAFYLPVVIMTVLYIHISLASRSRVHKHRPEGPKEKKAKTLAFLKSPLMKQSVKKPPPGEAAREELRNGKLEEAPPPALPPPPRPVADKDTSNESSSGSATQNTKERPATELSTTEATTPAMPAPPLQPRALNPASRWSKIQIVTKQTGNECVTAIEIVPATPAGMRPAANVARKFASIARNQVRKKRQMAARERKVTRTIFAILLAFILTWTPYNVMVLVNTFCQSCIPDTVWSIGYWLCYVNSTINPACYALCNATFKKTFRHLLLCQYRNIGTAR
Sequence of Voltage-gated potassium channel subunit beta-2 (Rattus norvegicus) (P62483 whole entry, looked up): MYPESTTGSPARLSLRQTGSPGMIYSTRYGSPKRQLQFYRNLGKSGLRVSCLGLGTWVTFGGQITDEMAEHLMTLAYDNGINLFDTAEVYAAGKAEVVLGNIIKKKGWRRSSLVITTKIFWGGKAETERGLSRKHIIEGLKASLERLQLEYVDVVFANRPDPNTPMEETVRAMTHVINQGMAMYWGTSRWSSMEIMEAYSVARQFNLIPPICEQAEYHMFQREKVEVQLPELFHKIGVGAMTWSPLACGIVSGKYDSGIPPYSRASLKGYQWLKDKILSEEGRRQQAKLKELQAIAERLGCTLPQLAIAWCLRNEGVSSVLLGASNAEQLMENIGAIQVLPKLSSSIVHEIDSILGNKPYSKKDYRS

In the case of `CCOC(=O)C(C)Oc1ccc2c(C)cc(=O)oc2c1C(C)=O` (stereo unspecified), in test [1], the cell count was determined as 708. For the same compound, the inhibition is 3.9% (inactive) in test [1], -13.3% (inactive) in test [2], 1.98% (inactive) in test [4] and 3.24% (inactive) in test [9]. This compound also registered a nuclei count in test [2] of 198%. Further, the values for the z-score in test [3] (setting [10]), in [3] (setting [11]) and in test [3] (setting [12]) were -0.905, 0.873 and 1.56, respectively. Further, the results for the fluorescence slope in [5] and in test [7] were -0.459 (inactive) and 0.00606 (inactive), respectively. Further, the NADPH fluorescence slope in [6] is -4.7e-05 (inactive). Moreover, in test [8], the compound was called inactive.

As to `CN(C)CCNC(=O)C12CC3(C)CC(C)(CC(C)(C3)C1)C2`, the cell count in test [1] was 524. In addition, the inhibition in test [1] was -4.4% (inactive); in [2], -34.6% (inactive); in test [4], -6.59% (inactive); in test [9], -10.5% (inactive). In test [2], the nuclei count turned out to be 118%. The results for the z-score in [3] (setting [10]), in [3] (setting [11]) and in test [3] (setting [12]) were -1.47, 1.88 and -1.54, respectively. Also, the fluorescence slope in test [5] is -0.465 (inactive); in test [7] it was 0.00507 (inactive). For the same compound, in [6], the NADPH fluorescence slope was -0.000122 (inactive). Further, the call in test [8] was inactive.

With `N#CCCN(C(=O)c1ccco1)c1ccccc1`, in [1], the cell count came out at 600. Besides, the inhibition in test [1] is 3.1% (inactive); in test [2], -91% (inactive); in test [4], 1.42% (inactive); in test [9], -5.86% (inactive). In [2], this compound displayed a nuclei count of 128%. In addition, the z-score in test [3] (setting [10]) is 0.6; in test [3] (setting [11]), -1.06; in [3] (setting [12]), -0.443. In addition, the fluorescence slope is -0.462 (inactive) in test [5] and 0.00534 (inactive) in [7]. For the same compound, in [6], the NADPH fluorescence slope was -0.000111 (inactive). Further, the compound was called inactive in [8].

On to `CCOC(=O)C1=C(C)OC(N)=C(C#N)C1c1cc2ccccc2nc1N1CCCCC1` (stereo unspecified), for which the cell count in test [1] came out at 619. The inhibition in [1] was -8.2% (inactive); in test [2], -33.5% (inactive); in [4], -14.6% (inactive); in test [9], 37.2% (inactive). This compound also yielded a nuclei count in test [2] of 181%. The z-score in test [3] (setting [10]) is -0.314; in test [3] (setting [11]) it was 0.189; in [3] (setting [12]) it was 0.368. The fluorescence slope was -0.315 (inactive) in test [5] and 0.00507 (inactive) in [7]. Also, the NADPH fluorescence slope in [6] is -8.1e-06 (inactive). Further, the compound was called inactive in [8].

As to `N#Cc1c(N)n(CCOC(=O)c2ccc(Cl)cc2)c2nc3ccccc3nc12`, in [1], the cell count is 617. For the same compound, the inhibition is 22.7% (active) in [1], -33.2% (inactive) in [2], -2.47% (inactive) in [4] and -2.92% (inactive) in test [9]. The compound further displayed a nuclei count in test [2] of 95%. Besides, the z-score in test [3] (setting [10]) is -0.315; in test [3] (setting [11]), -0.666; in test [3] (setting [12]) it was -0.586. Moreover, the fluorescence slope is -0.278 (inactive) in [5] and 0.00595 (inactive) in [7]. In addition, the NADPH fluorescence slope in test [6] was -7.1e-06 (inactive). Also, the outcome in [8] was inactive.

For `COc1ccc(C2=CC(c3ccc(C)cc3)n3nnnc3N2)cc1` (stereo unspecified), the cell count in [1] was 524. Besides, the inhibition in test [1] was -9.2% (inactive); in [2] it was 29.9% (inactive); in test [4], -9.91% (inactive); in [9], -5.34% (inactive). The nuclei count in [2] stood at 186%. Also, the z-score is -0.166 in [3] (setting [10]), -0.102 in [3] (setting [11]) and 0.752 in test [3] (setting [12]). In addition, the values for the fluorescence slope in test [5] and in [7] were -0.294 (inactive) and 0.00566 (inactive), respectively. The NADPH fluorescence slope in test [6] is -4.1e-05 (inactive). In addition, in test [8], the compound was called inactive.

`CCCCSc1nnc2n(CCc3ccccc3)c(=O)c3c4c(sc3n12)COC(C)(C)C4`: the cell count in [1] turned out to be 533. The inhibition was -4.4% (inactive) in [1], -25.9% (inactive) in test [2], 11.9% (inactive) in [4] and 129% (active) in [9]. In test [2], this compound showed a nuclei count of 170%. The z-score in [3] (setting [10]) was 1.42; in test [3] (setting [11]), -1.24; in test [3] (setting [12]), 0.334. Further, the fluorescence slope in test [5] is -0.334 (inactive); in [7], 0.00807 (inactive). Further, in test [6], the NADPH fluorescence slope was -6.5e-06 (inactive). Besides, the compound was classed as inactive in test [8].

Source of the values: PubChem BioAssay.
